Reference: ChEMBL document CHEMBL1135505, “Synthesis and pharmacology of benzoxazines as highly selective antagonists at M(4) muscarinic receptors” (J Med Chem, 2002)

Tests used:
Type in all cases: cell-based
[1] = target: T1, Muscarinic acetylcholine receptor M4 (Homo sapiens, UniProt P08173); assay: Inhibition of [3H]NMS binding to human muscarinic acetylcholine receptor M4 in transfected CHO cells.
T1 sequence (P08173 whole entry): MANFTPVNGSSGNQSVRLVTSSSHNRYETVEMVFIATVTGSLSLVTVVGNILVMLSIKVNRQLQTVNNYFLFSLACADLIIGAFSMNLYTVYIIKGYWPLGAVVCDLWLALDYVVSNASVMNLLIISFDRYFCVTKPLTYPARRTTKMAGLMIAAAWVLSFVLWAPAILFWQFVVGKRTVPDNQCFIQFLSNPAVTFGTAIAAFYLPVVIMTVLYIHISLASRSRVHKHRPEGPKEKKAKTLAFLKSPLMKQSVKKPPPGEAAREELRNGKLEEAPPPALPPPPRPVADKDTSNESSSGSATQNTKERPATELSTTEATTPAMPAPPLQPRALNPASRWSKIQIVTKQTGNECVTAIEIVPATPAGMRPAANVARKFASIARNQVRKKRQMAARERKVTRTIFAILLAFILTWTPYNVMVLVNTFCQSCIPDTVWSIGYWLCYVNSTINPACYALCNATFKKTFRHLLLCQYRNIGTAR
Outline: (§1)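 Membranes from CHO-K1 cells expressing one human muscarinic subtype, harvested at 70-90% confluency. Incubated in 10 mM Na+/K+ PO4 pH 7.4 with 0.1 nM [3H]NMS and test compound for 120 min at 25 °C; atropine defined nonspecific binding. Filtration and scintillation counting. IC50 by logit fit, Ki by Cheng–Prusoff with KD (nM) M1 1.28, M2 0.85, M3 0.94, M4 3.10, M5 0.79. At least three tests, geometric mean.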

[2] = target: T2, Muscarinic acetylcholine receptor M2 (Homo sapiens, UniProt P08172); assay: Inhibition of [3H]-NMS binding to human muscarinic acetylcholine receptor M2 in transfected CHO cells.; outline: as §1
T2 sequence (P08172 whole entry): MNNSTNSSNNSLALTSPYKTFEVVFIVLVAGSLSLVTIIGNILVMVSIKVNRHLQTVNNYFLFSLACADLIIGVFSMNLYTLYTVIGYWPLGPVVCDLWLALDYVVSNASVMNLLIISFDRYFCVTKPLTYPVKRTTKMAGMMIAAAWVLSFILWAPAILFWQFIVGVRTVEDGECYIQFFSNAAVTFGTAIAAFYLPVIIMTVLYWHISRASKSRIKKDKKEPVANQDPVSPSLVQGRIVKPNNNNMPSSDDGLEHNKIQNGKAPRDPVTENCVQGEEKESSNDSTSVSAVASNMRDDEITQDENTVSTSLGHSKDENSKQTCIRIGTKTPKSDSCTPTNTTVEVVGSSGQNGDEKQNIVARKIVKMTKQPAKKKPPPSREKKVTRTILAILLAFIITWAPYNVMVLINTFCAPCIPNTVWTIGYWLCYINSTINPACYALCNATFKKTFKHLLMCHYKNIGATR

[3] = target: T3, Muscarinic acetylcholine receptor M1 (Homo sapiens, UniProt P11229); assay: Inhibition of [3H]NMS binding to human muscarinic acetylcholine receptor M1 in transfected CHO cells.; outline: as §1
T3 sequence (P11229 whole entry): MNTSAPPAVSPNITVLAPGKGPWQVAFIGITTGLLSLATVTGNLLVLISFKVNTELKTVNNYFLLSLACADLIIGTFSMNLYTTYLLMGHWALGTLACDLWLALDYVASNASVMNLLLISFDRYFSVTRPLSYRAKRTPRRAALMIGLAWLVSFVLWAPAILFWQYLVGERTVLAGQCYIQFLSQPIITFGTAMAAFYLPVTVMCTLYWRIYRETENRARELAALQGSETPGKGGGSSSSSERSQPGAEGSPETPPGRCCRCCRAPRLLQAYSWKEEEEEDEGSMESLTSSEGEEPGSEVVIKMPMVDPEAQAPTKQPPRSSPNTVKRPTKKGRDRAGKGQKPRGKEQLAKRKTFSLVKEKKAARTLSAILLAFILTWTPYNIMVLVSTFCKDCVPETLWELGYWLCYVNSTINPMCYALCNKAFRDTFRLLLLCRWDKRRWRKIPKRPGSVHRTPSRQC

[4] = target: Muscarinic acetylcholine receptor M3 (Homo sapiens, UniProt P20309); assay: Inhibition of [3H]NMS binding to human muscarinic acetylcholine receptor M3 in transfected CHO cells.; outline: as §1
Muscarinic acetylcholine receptor M3, sequence (P20309 whole entry): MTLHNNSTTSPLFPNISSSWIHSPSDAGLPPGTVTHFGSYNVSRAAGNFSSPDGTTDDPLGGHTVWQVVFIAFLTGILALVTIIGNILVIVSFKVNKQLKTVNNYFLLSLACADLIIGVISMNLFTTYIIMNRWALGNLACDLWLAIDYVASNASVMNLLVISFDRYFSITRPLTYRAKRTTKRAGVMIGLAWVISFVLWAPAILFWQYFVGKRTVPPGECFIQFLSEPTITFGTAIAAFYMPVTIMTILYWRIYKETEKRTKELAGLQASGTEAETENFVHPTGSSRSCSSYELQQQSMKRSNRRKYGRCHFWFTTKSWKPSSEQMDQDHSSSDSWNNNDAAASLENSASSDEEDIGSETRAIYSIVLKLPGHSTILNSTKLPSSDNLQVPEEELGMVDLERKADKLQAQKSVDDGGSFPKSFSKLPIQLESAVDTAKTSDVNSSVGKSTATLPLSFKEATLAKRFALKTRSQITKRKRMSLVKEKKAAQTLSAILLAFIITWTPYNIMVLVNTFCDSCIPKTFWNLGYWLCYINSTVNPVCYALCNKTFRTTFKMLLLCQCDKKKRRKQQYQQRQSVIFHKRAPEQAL

[5] = target: T4, Muscarinic acetylcholine receptor M5 (Homo sapiens, UniProt P08912); assay: Inhibition of [3H]NMS binding to human muscarinic acetylcholine receptor M5 in transfected CHO cells.; outline: as §1
T4 sequence (P08912 whole entry): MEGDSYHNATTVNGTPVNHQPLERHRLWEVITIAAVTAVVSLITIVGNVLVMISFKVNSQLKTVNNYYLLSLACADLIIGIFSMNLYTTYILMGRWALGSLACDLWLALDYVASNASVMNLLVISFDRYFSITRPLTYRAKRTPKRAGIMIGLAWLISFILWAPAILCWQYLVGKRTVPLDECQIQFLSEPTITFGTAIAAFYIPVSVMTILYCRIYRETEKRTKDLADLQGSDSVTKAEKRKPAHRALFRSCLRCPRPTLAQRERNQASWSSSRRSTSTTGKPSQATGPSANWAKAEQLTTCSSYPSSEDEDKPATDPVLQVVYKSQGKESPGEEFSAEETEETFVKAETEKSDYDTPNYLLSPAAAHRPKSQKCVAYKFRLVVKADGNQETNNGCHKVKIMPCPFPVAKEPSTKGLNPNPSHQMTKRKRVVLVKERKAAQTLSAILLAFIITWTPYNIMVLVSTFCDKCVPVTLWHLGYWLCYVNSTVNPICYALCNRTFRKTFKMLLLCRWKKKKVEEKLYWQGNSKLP

| Compound | Ki [1] [nM] | Ki [2] [nM] | Ki [3] [nM] | Ki [4] [nM] | Ki [5] [nM] |
| --- | --- | --- | --- | --- | --- |
| CCCCCc1[nH]c2ccc3c(c2c1C(=O)OCC)CN1CCc2cc(OC)ccc2C1O3 (stereo not given) | 11 | 7240 | 20400 | 457 | 5370 |
| C=CCOC(=O)c1c(C)n(Cc2ccc(OC)cc2)c2ccc3c(c12)CN1CCc2cc(OC)ccc2C1O3 (stereo not given) | 72.4 | 240 | 200 | 676 | 501 |
| COc1ccc2c(c1)CCN1Cc3c(ccc4[nH]c(C)c(C(=O)OCc5ccccc5)c34)OC21 (stereo not given) | 72.4 | 1350 | 1170 | 1380 | 1120 |
| CCCc1[nH]c2ccc3c(c2c1C(=O)OCC)CN1CCc2cc(SC)ccc2C1O3 (stereo not given) | 1 | 1450 | 871 | 100 | 2400 |
| COc1ccc2c(c1)CCN1Cc3c(ccc4[nH]c(C)c(-c5nc(C)no5)c34)OC21 (stereo not given) | 61.7 | 2190 | 7590 | 3090 | 6170 |
| COc1ccc2c(c1)CCN1Cc3c(ccc4[nH]c(C)c(Cc5ccccc5)c34)OC21 (stereo not given) | 1350 | 5370 | 2510 | 2040 | 1120 |
| CCOC(=O)c1c(C)[nH]c2ccc3c(c12)CN1CCc2cc(SC)ccc2C1O3 (stereo not given) | 7.08 | 2190 | 1780 | 229 | 1950 |
| CCOC(=O)c1c(CC)[nH]c2ccc3c(c12)CN1CCc2cc(OC)ccc2C1O3 (stereo not given) | 3.98 | 1350 | 2190 | 91.2 | 3090 |
| CCCCCCc1[nH]c2ccc3c(c2c1C(=O)OCC)CN1CCc2cc(OC)ccc2C1O3 (stereo not given) | 14.1 | 4570 | 3090 | 282 | > 28200 |
| CCOC(=O)c1c(C)[nH]c2ccc3c(c12)CN1CCc2cccc(Cl)c2C1O3 (stereo not given) | 1950 | 2450 | > 4370 | 5130 | 4790 |
| CCOC(=O)c1c(C)[nH]c2ccc3c(c12)CN1CCc2cc(Cl)ccc2C1O3 (stereo not given) | 363 | 3240 | 5130 | 2750 | 5370 |
| COC(=O)c1c(C)n(C)c2ccc3c(c12)CN1CCc2cc(OC)ccc2C1O3 (stereo not given) | 191 | 417 | 1170 | 398 | 3630 |
| CCOC(=O)c1c(CC)n(C)c2ccc3c(c12)CN1CCc2cc(OC)ccc2C1O3 (stereo not given) | 3.02 | 708 | 1510 | 219 | 3090 |
| CCOC(=O)c1c(CC)n(Cc2ccccc2)c2ccc3c(c12)CN1CCc2cc(OC)ccc2C1O3 (stereo not given) | 97.7 | 372 | 363 | 50.1 | 479 |
| CCCc1c(C(=O)OCC)c2c3c(ccc2n1C)OC1c2ccc(OC)cc2CCN1C3 (stereo not given) | 2 | 513 | 1320 | 70.8 | 3390 |
| CCN(C)C(=O)c1c(C)[nH]c2ccc3c(c12)CN1CCc2cc(OC)ccc2C1O3 (stereo not given) | 9770 | 4070 | 21900 | 15500 | 19500 |
| CCCCOC(=O)c1c(C)[nH]c2ccc3c(c12)CN1CCc2cc(OC)ccc2C1O3 (stereo not given) | 67.6 | 2340 | 1320 | 1020 | 2510 |
| CCOC(=O)c1c(C)n(C)c2ccc3c(c12)CN1CCc2cc(OC)ccc2C1O3 (stereo not given) | 15.1 | 513 | 2000 | 912 | 3720 |
| CCOC(=O)c1c(C)n(CC)c2ccc3c(c12)CN1CCc2cc(OC)ccc2C1O3 (stereo not given) | 110 | 219 | 1320 | 263 | 2510 |
| CCOC(=O)c1c(C)[nH]c2ccc3c(c12)CN1CCc2cc(O)ccc2C1O3 (stereo not given) | > 12300 | > 26900 | > 21900 | 25700 | > 28200 |
| CCCc1c(C(=O)OCC)c2c3c(ccc2n1C)OC1c2ccc(SC)cc2CCN1C3 (stereo not given) | 2 | 3800 | 3310 | 229 | 1700 |
| CCCCc1[nH]c2ccc3c(c2c1C(=O)OCC)CN1CCc2cc(SC)ccc2C1O3 (stereo not given) | 3.02 | 2190 | 871 | 339 | 1480 |
| CCCc1[nH]c2ccc3c(c2c1C(=O)OCC)CN1CCc2cc(OC)ccc2C1O3 (stereo not given) | 2 | 1070 | 2040 | 70.8 | 2240 |
| CCCCc1[nH]c2ccc3c(c2c1C(=O)OCC)CN1CCc2cc(OC)ccc2C1O3 (stereo not given) | 1 | 339 | 13200 | 151 | 11200 |
| C=CCOC(=O)c1c(C)[nH]c2ccc3c(c12)CN1CCc2cc(OC)ccc2C1O3 (stereo not given) | 15.1 | 1070 | 1320 | 407 | 2240 |
| CCOC(=O)c1c(C)[nH]c2ccc3c(c12)CN1CCc2cc(OC)ccc2C1O3 (stereo not given) | 7.08 | 537 | 1320 | 257 | 3390 |
